Assay results published in PMC2778733 (Journal of the American Chemical Society, 2008).
Read-outs that look alike come from different tables or passages of the source.

Assays:
[1] = target: T1, Siderocalin (Scn) (Homo sapiens, UniProt P80188); conditions: cited from earlier work
[2] = [L] = 10 μmol L^−1, [Fe^III] = 1 μmol L^−1; cited from earlier work
[3] = target: T1, Siderocalin (Scn); test: Fluorescence quenching binding assay of Scn; conditions: for Kd: 100 nM Scn, TBS pH 7.4, 5% DMSO
How it was run: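 Recombinant Scn, 100 nM in TBS pH 7.4 with 32 μg/mL ubiquitin and 5% DMSO, was titrated with 2–10 equivalents of substrate. Tryptophan quenching was read at excitation 281 nm and emission 340 nm, corrected for dilution. Metal complexes were formed in situ from a DMSO ligand stock plus 1 eq. metal salt, equilibrated 1 h, and used as a 6 μM working solution. Apo ligands were prepared without metal. Kd came from a one-site nonlinear least-squares fit.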

T1 sequence (P80188 21-198): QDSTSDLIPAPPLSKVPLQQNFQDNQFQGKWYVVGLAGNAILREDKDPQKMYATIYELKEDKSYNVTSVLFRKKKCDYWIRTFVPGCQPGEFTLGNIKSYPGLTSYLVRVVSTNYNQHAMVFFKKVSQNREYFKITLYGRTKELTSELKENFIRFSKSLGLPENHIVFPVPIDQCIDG

CC(=O)N(O)CCCC[C@H](NC(=O)CC(O)(CC(=O)N[C@@H](CCCCN(O)C(C)=O)C(=O)O)C(=O)O)C(=O)O [aerobactin]
Binding by Scn in words ([1]; natural siderophores): not bound

O=C1CCC(=O)N(O)CCC(O)CNC(=O)CCC(=O)N(O)CCC(O)CN1 (centres unmarked) [alcaligin]
Binding by Scn in words ([1]; natural siderophores): not bound

C[C@H]1OC(=O)[C@@H](NC(=O)CNC(=O)c2cccc(O)c2O)[C@@H](C)OC(=O)[C@@H](NC(=O)CNC(=O)c2cccc(O)c2O)[C@@H](C)OC(=O)[C@H]1NC(=O)CNC(=O)c1cccc(O)c1O [bacillibactin]
Binding by Scn in words ([1]; apo siderophore): bound with high affinity | Binding by Scn in words ([1]; natural siderophores): sequestered

CC(=O)N(O)CCCCCNC(=O)CCC(=O)N(O)CCCCCNC(=O)CCC(=O)N(O)CCCCCN [desferrioxamine B]
pM value (pM = -log[Fe^III]) [2]: 26.6

O=C(N[C@H]1COC(=O)[C@@H](NC(=O)c2cccc(O)c2O)COC(=O)[C@@H](NC(=O)c2cccc(O)c2O)COC1=O)c1cccc(O)c1O [enterobactin]
Binding by Scn in words ([1]; apo siderophore): bound with high affinity | Binding by Scn in words ([1]; natural siderophores): sequestered | pM value (pM = -log[Fe^III]) [2]: 35.3

O=C(CC(O)(CC(=O)NCCCCNCCCNC(=O)c1ccc(O)c(O)c1)C(=O)O)NCCCCNCCCNC(=O)c1ccc(O)c(O)c1 [petrobactin]
Binding by Scn in words [1]: not bound

O=C(N[C@H]1COC(=O)[C@@H](NC(=O)c2cc([C@@H]3O[C@H](CO)[C@@H](O)[C@H](O)[C@H]3O)cc(O)c2O)COC(=O)[C@@H](NC(=O)c2cc([C@@H]3O[C@H](CO)[C@@H](O)[C@H](O)[C@H]3O)cc(O)c2O)COC1=O)c1cccc(O)c1O [salmochelin-S4]
Binding by Scn in words ([1]; natural siderophores): not bound

O=C(NCCN(CCNC(=O)c1cccc(=O)n1O)CCNC(=O)c1cccc(=O)n1O)c1cccc(=O)n1O [tren(1,2-HOPO)3]
Kd ([3]; Fe^III complex): > 600 nM | Kd ([3]; V^IV complex): 300 ± 30 nM | Scn affinity in words ([3]; apo ligand, pH 7.4): micromolar affinity range | Kd ([3]; no metal (apo ligand)): 250 ± 30 nM

Cn1ccc(C(=O)NCCN(CCNC(=O)c2ccn(C)c(=O)c2O)CCNC(=O)c2ccn(C)c(=O)c2O)c(O)c1=O [tren(Me-3,2-HOPO)3]
Kd ([3]; Fe^III complex): > 600 nM

O=C(NCCN(CCNC(=O)c1cccc(O)c1O)CCNC(=O)c1cccc(=O)n1O)c1cccc(O)c1O [trenCAM2(1,2-HOPO), tren(CAM)2(1,2-HOPO)]
Kd ([3]; Fe^III complex): 0.8 ± 0.3 nM | Kd ([3]; V^IV complex): 40 ± 9 nM | Kd ([3]; no metal (apo ligand)): 1.4 ± 0.3 nM

Cn1ccc(C(=O)NCCN(CCNC(=O)c2cccc(O)c2O)CCNC(=O)c2cccc(O)c2O)c(O)c1=O [trenCAM2(Me-3,2-HOPO), tren(CAM)2(Me-3,2-HOPO)]
Kd ([3]; Fe^III complex): 120 ± 10 nM

O=C(NCCN(CCNC(=O)c1cccc(O)c1O)CCNC(=O)c1cccc(O)c1O)c1cccc(O)c1O [trenCAM3, tren(CAM)3]
Kd ([3]; V^IV complex): 1.3 ± 0.3 nM | Kd ([3]; no metal (apo ligand)): 1.2 ± 0.2 nM | Kd ([1]; Fe^III complex): 0.3 ± 0.1 nM

O=C(NCCN(CCNC(=O)c1cccc(=O)n1O)CCNC(=O)c1cccc(=O)n1O)c1cccc(O)c1O [trenCAM(1,2-HOPO)2, tren(CAM)(1,2-HOPO)2]
Kd ([3]; Fe^III complex): 43 ± 2 nM | Kd ([3]; V^IV complex): 220 ± 70 nM | Kd ([3]; no metal (apo ligand)): 140 ± 10 nM

Cn1ccc(C(=O)NCCN(CCNC(=O)c2cccc(O)c2O)CCNC(=O)c2ccn(C)c(=O)c2O)c(O)c1=O [trenCAM(Me-3,2-HOPO)2, tren(CAM)(Me-3,2-HOPO)2]
Kd ([3]; Fe^III complex): 150 ± 20 nM
